Measurements reported in ChEMBL document CHEMBL1240422, “Design, synthesis and biological evaluation of 3,5-diaryl-isoxazoline/isoxazole-pyrrolobenzodiazepine conjugates as potential anticancer agents” (2010).
Calls of active or inactive are those of the source. The rule behind the calls is not given here.

Columns and labels:
[1] = tested on: CCRF-CEM; test: Anticancer activity against human CCRF-CEM cells after 48 hrs by SRB assay; type: functional
[2] = tested on: HL-60(TB); test: Anticancer activity against human HL-60(TB) cells after 48 hrs by SRB assay; type: functional; conditions: HL-60, 48 h
[3] = tested on: K562; test: Anticancer activity against human K562 cells after 48 hrs by SRB assay; type: functional; conditions: K562, 48 h
[4] = tested on: MOLT-4; test: Anticancer activity against human MOLT4 cells after 48 hrs by SRB assay; type: functional; conditions: MOLT-4, 48 h
[5] = tested on: RPMI-8226; test: Anticancer activity against human RPMI8226 cells after 48 hrs by SRB assay; type: functional; conditions: RPMI-8226, 48 h
[6] = tested on: SR; test: Anticancer activity against human SR cells after 48 hrs by SRB assay; type: functional
[7] = tested on: A549; test: Anticancer activity against human A549 cells after 48 hrs by SRB assay; type: functional; conditions: A549, 48 h
Summary of the method: (§1)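 Grown in RPMI 1640 with 10% FBS and 2 mM L-glutamine at 37 °C, 5% CO2. Seeded at densities set by doubling time, then preincubated 24 h. Continuous 48 h drug exposure at four concentrations (0.1, 1, 10, 100), triplicate wells. Fixed with cold TCA (final 10%) at 4 °C, 60 min. Stained with 0.4% SRB in 1% acetic acid, eluted with 10 mM Tris base, read at 540/690 nm. Percent growth versus control wells.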

[8] = tested on: EKVX; test: Anticancer activity against human EKVX cells after 48 hrs by SRB assay; type: functional
[9] = tested on: HOP-62; test: Anticancer activity against human HOP62 cells after 48 hrs by SRB assay; type: functional; conditions: HOP-62, 48 h; summary of the method: as §1
[10] = tested on: HOP-92; test: Anticancer activity against human HOP92 cells after 48 hrs by SRB assay; type: functional; conditions: HOP-92, 48 h
[11] = tested on: NCI-H226; test: Anticancer activity against human NCI-H226 cells after 48 hrs by SRB assay; type: functional; conditions: NCI-H226, 48 h
[12] = tested on: NCI-H23; test: Anticancer activity against human NCI-H23 cells after 48 hrs by SRB assay; type: functional; conditions: NCI-H23, 48 h
[13] = tested on: NCI-H322M; test: Anticancer activity against human NCI-H322M cells after 48 hrs by SRB assay; type: functional
[14] = tested on: NCI-H460; test: Anticancer activity against human NCI-H460 cells after 48 hrs by SRB assay; type: functional; conditions: NCI-H460, 48 h
[15] = tested on: NCI-H522; test: Anticancer activity against human NCI-H522 cells after 48 hrs by SRB assay; type: functional; conditions: NCI-H522, 48 h
[16] = tested on: COLO 205; test: Anticancer activity against human COLO205 cells after 48 hrs by SRB assay; type: functional; conditions: COLO 205, 48 h; summary of the method: as §1
[17] = tested on: HCC 2998; test: Anticancer activity against human HCC2998 cells after 48 hrs by SRB assay; type: functional; conditions: HCC 2998, 48 h
[18] = tested on: HCT-116; test: Anticancer activity against human HCT116 cells after 48 hrs by SRB assay; type: functional; conditions: HCT-116, 48 h
[19] = tested on: HCT-15; test: Anticancer activity against human HCT15 cells after 48 hrs by SRB assay; type: functional; conditions: HCT-15, 48 h
[20] = tested on: HT-29; test: Anticancer activity against human HT-29 cells after 48 hrs by SRB assay; type: functional; conditions: HT-29, 48 h
[21] = tested on: KM12; test: Anticancer activity against human KM12 cells after 48 hrs by SRB assay; type: functional; conditions: KM12, 48 h
[22] = tested on: SW-620; test: Anticancer activity against human SW620 cells after 48 hrs by SRB assay; type: functional; conditions: SW-620, 48 h
[23] = tested on: SF-268; test: Anticancer activity against human SF268 cells after 48 hrs by SRB assay; type: functional; conditions: SF-268, 48 h
[24] = tested on: SF-539; test: Anticancer activity against human SF539 cells after 48 hrs by SRB assay; type: functional; conditions: SF-539, 48 h
[25] = tested on: SNB-19; test: Anticancer activity against human SNB19 cells after 48 hrs by SRB assay; type: functional; conditions: SNB-19, 48 h
[26] = tested on: SNB-75; test: Anticancer activity against human SNB75 cells after 48 hrs by SRB assay; type: functional; conditions: SNB-75, 48 h
[27] = tested on: U-251; test: Anticancer activity against human U251 cells after 48 hrs by SRB assay; type: functional; conditions: U-251, 48 h
[28] = tested on: LOX IMVI; test: Anticancer activity against human LOXIMVI cells after 48 hrs by SRB assay; type: functional
[29] = tested on: Malme-3M; test: Anticancer activity against human MALME-3M cells after 48 hrs by SRB assay; type: functional
[30] = tested on: M14; test: Anticancer activity against human M14 cells after 48 hrs by SRB assay; type: functional; conditions: M14, 48 h
[31] = tested on: SK-MEL-2; test: Anticancer activity against human SK-MEL-2 cells after 48 hrs by SRB assay; type: functional; conditions: SK-MEL-2, 48 h
[32] = tested on: IGROV-1; test: Anticancer activity against human IGROV1 cells after 48 hrs by SRB assay; type: functional; conditions: IGROV-1, 48 h
[33] = tested on: OVCAR-3; test: Anticancer activity against human OVCAR-3 cells after 48 hrs by SRB assay; type: functional; conditions: OVCAR-3, 48 h
[34] = tested on: OVCAR-4; test: Anticancer activity against human OVCAR4 cells after 48 hrs by SRB assay; type: functional; conditions: OVCAR-4, 48 h
[35] = tested on: OVCAR-5; test: Anticancer activity against human OVCAR5 cells after 48 hrs by SRB assay; type: functional; conditions: OVCAR-5, 48 h
[36] = tested on: OVCAR-8; test: Anticancer activity against human OVCAR8 cells after 48 hrs by SRB assay; type: functional; conditions: OVCAR-8, 48 h
[37] = tested on: SK-OV-3; test: Anticancer activity against human SKOV3 cells after 48 hrs by SRB assay; type: functional; conditions: SK-OV-3, 48 h
[38] = tested on: 786-0; test: Anticancer activity against human 786-0 cells after 48 hrs by SRB assay; type: functional; conditions: 786-0, 48 h
[39] = tested on: A498; test: Anticancer activity against human A498 cells after 48 hrs by SRB assay; type: functional; conditions: A498, 48 h
[40] = tested on: ACHN; test: Anticancer activity against human ACHN cells after 48 hrs by SRB assay; type: functional
[41] = tested on: CAKI-1; test: Anticancer activity against human Caki1 cells after 48 hrs by SRB assay; type: functional; conditions: CAKI-1, 48 h
[42] = tested on: RXF 393; test: Anticancer activity against human […] cells after 48 hrs by SRB assay; type: functional; conditions: RXF 393, 48 h
[43] = tested on: SN12C; test: Anticancer activity against human SN12C cells after 48 hrs by SRB assay; type: functional
[44] = tested on: TK-10; test: Anticancer activity against human TK10 cells after 48 hrs by SRB assay; type: functional; conditions: TK-10, 48 h
[45] = tested on: UO-31; test: Anticancer activity against human UO31 cells after 48 hrs by SRB assay; type: functional; conditions: UO-31, 48 h
[46] = tested on: MCF7; test: Anticancer activity against human MCF7 cells after 48 hrs by SRB assay; type: functional; conditions: MCF7, 48 h; summary of the method: as §1
[47] = tested on: MDA-MB-231; test: Anticancer activity against human MDA-MB-231 cells after 48 hrs by SRB assay; type: functional; conditions: MDA-MB-231, 48 h
[48] = Anticancer activity against human Hs 578T cells after 48 hrs by SRB assay; type: functional
[49] = tested on: MDA-MB-435; test: Anticancer activity against human MDA-MB-435 cells after 48 hrs by SRB assay; type: functional; conditions: MDA-MB-435, 48 h
[50] = tested on: BT-549; test: Anticancer activity against human BT549 cells after 48 hrs by SRB assay; type: functional; conditions: BT-549, 48 h
[51] = tested on: T47D; test: Anticancer activity against human T47D cells after 48 hrs by SRB assay; type: functional
[52] = tested on: MDA-MB-468; test: Anticancer activity against human MDA-MB-468 cells after 48 hrs by SRB assay; type: functional; conditions: MDA-MB-468, 48 h
[53] = tested on: DU-145; test: Anticancer activity against human DU145 cells after 48 hrs by SRB assay; type: functional; conditions: DU-145, 48 h
[54] = tested on: PC-3; test: Anticancer activity against human PC3 cells after 48 hrs by SRB assay; type: functional; conditions: PC-3, 48 h; summary of the method: as §1
[55] = tested on: SK-MEL-28; test: Anticancer activity against human SK-MEL-28 cells after 48 hrs by SRB assay; type: functional; conditions: SK-MEL-28, 48 h
[56] = tested on: SK-MEL-5; test: Anticancer activity against human SK-MEL-5 cells after 48 hrs by SRB assay; type: functional; conditions: SK-MEL-5, 48 h
[57] = tested on: UACC-257; test: Anticancer activity against human UACC257 cells after 48 hrs by SRB assay; type: functional; conditions: UACC-257, 48 h
[58] = tested on: UACC-62; test: Anticancer activity against human UACC62 cells after 48 hrs by SRB assay; type: functional; conditions: UACC-62, 48 h
[59] = tested on: A-375; test: Cytotoxicity against human A375 cells at 4 uM after 24 hrs […]; type: functional, cell-based
[60] = tested on: A-375; test: Cell cycle arrest in human A375 cells assessed as accumulation at G0/G1 phase at 4 uM after 24 hrs using propidium iodide staining by FACS; type: functional
Summary of the method: (§2)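 Treated A375 cells (24 h) were harvested with trypsin-EDTA and fixed in ice-cold 70% ethanol (4 °C, 30 min). After a PBS wash, they were incubated with 1 mg/mL RNase A (37 °C, 30 min) and stained with propidium iodide solution containing trisodium citrate and Triton X-100. DNA content was measured by flow cytometry on 20,000 events. Controls were DMSO-treated.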

[61] = tested on: A-375; test: Cell cycle arrest in human A375 cells assessed as accumulation at S phase at 4 uM after 24 hrs using propidium iodide staining by FACS; type: functional; summary of the method: as §2
[62] = tested on: A-375; test: Cell cycle arrest in human A375 cells assessed as accumulation at G2/M phase at 4 uM after 24 hrs using propidium iodide staining by FACS; type: functional; summary of the method: as §2

COc1ccc(C2CC(c3cc(OC)c(OC)c(OC)c3)=NO2)cc1OCCCCOc1cc2c(cc1OC)C(=O)N1CCC[C@H]1C=N2 (some centres not stated)
GI50 [1]: 1.41 µM | GI50 [2]: 1.9 µM | GI50 [3]: 1.26 µM | GI50 [4]: 1.85 µM | GI50 [5]: 1.43 µM | GI50 [6]: 1.12 µM | GI50 [7]: 2.33 µM | GI50 [8]: 3.68 µM | GI50 [9]: 1.68 µM | GI50 [10]: 2.47 µM | GI50 [11]: 1.67 µM | GI50 [12]: 1.83 µM | GI50 [13]: 3.46 µM | GI50 [14]: 1.85 µM | GI50 [15]: 0.61 µM | GI50 [16]: 1.96 µM | GI50 [17]: 1.58 µM | GI50 [18]: 1.7 µM | GI50 [19]: 2.27 µM | GI50 [20]: 2.75 µM | GI50 [21]: 1.74 µM | GI50 [22]: 1.55 µM | GI50 [23]: 1.89 µM | GI50 [24]: 1.8 µM | GI50 [25]: 1.96 µM | GI50 [26]: 1.71 µM | GI50 [27]: 1.73 µM | GI50 [28]: 1.47 µM | GI50 [29]: 2.88 µM | GI50 [30]: 1.73 µM | GI50 [31]: 2.03 µM | GI50 [32]: 1.57 µM | GI50 [33]: 1.94 µM | GI50 [34]: 2.07 µM | GI50 [35]: 3.13 µM | GI50 [36]: 2.55 µM | GI50 [37]: 3.37 µM | GI50 [38]: 1.57 µM | GI50 [39]: 1.72 µM | GI50 [40]: 2.41 µM | GI50 [41]: 3.09 µM | GI50 [42]: 1.39 µM | GI50 [43]: 1.58 µM | GI50 [44]: 3.51 µM | GI50 [45]: 2.09 µM | GI50 [46]: 1.75 µM | GI50 [47]: 1.15 µM | GI50 [48]: 1.1 µM | GI50 [49]: 3.54 µM | GI50 [50]: 1.23 µM | GI50 [51]: 1.31 µM | GI50 [52]: 1.34 µM | GI50 [53]: 0.32 µM | GI50 [54]: 0.32 µM | GI50 [55]: 2.07 µM | GI50 [56]: 1.47 µM | GI50 [57]: 2.33 µM | GI50 [58]: 1.52 µM

COc1ccc(/C=C\c2cc(OC)c(OC)c(OC)c2)cc1O [COMBRETASTATIN A4]
Activity [59]: Active | Activity [60]: 49.08% | Activity [61]: 38.1% | Activity [62]: 12.81%
